This is an account of results in ChEMBL document CHEMBL4813921, “Optimization of WZ4003 as NUAK inhibitors against human colorectal cancer” (Eur J Med Chem, 2021).

SMILES strings stand for the structures. Active and inactive are the calls of the source. No cut-off for these calls is given here.

In series [1] the test system is SW480. The experiment in a line: Induction of apoptosis in human SW480 cells assessed as necrotic cells at 10 uM measured after 48 hrs by Annexin V-FITC/PI staining based flow cytometry method (reference value: 1.4%). Type of series: functional.
Series [2] has as its system SW480. The experiment in a line: Induction of apoptosis in human SW480 cells assessed as late apoptotic cells at 10 uM measured after 48 hrs by Annexin V-FITC/PI staining based flow cytometry method (reference value: 2.8%). Type of series: functional.
Series [3] concerns HCT-116. The experiment in a line: Antiproliferative activity against human HCT-116 cells assessed as reduction in cell viability at 10 uM measured after 1 to 5 days by MTT assay relative to control. It is filed as functional, cell-based. The following applies: time 1-5 day. The gist of the method: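 MTT viability read daily over 1–5 days of exposure to 10 μM compound; mean ± SD, n = 3.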

In series [4] the test system is U2OS. The experiment in a line: Induction of cell cycle arrest in human U2OS cells assessed as reduction in accumulation at S phase at 10 uM measured after 48 hrs by PI/RNaseA staining based flow cytometry assay. Type of series: functional.
For series [5], the system named is SW480. The experiment in a line: Induction of cell cycle arrest in human SW480 cells assessed as reduction in accumulation at S phase at 10 uM measured after 48 hrs by PI/RNaseA staining based flow cytometry assay. Type of series: functional.
The subject of series [6] is SW480. The experiment in a line: Induction of ROS generation in human SW480 cells at 10 uM measured after 48 hrs by DCFH-DA staining based flow cytometry method. Type of series: functional, cell-based. The gist of the method:
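Cells treated at 10 μM for 48 h, ROS measured by flow cytometry. Fluorescence intensity expressed relative to vehicle-treated controls; mean ± SEM from 3 independent experiments.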

Series [7] relates to U2OS. The experiment in a line: Induction of apoptosis in human U2OS cells assessed as late apoptotic cells at 10 uM measured after 48 hrs by Annexin V-FITC/PI staining based flow cytometry method (reference value: 1.3%). Type of series: functional.
Series [8] concerns U2OS. The experiment in a line: Induction of cell cycle arrest in human U2OS cells assessed as reduction in accumulation at G1 phase at 10 uM measured after 48 hrs by PI/RNaseA staining based flow cytometry assay. Type of series: functional.
The test system of series [9] is SW480. The experiment in a line: Induction of cell cycle arrest in human SW480 cells assessed as increase in accumulation at G2/M phase at 10 uM measured after 48 hrs by PI/RNaseaA staining based flow cytometry assay. It is filed as functional.
In series [10] the test system is U2OS. The experiment in a line: Induction of apoptosis in human U2OS cells assessed as necrotic cells at 10 uM measured after 48 hrs by Annexin V-FITC/PI staining based flow cytometry method (reference value: 0.4%). It is filed as functional.
Series [11] deals with T1, NUAK family SNF1-like kinase 1 (Homo sapiens) (UniProt O60285).
T1 sequence (whole entry): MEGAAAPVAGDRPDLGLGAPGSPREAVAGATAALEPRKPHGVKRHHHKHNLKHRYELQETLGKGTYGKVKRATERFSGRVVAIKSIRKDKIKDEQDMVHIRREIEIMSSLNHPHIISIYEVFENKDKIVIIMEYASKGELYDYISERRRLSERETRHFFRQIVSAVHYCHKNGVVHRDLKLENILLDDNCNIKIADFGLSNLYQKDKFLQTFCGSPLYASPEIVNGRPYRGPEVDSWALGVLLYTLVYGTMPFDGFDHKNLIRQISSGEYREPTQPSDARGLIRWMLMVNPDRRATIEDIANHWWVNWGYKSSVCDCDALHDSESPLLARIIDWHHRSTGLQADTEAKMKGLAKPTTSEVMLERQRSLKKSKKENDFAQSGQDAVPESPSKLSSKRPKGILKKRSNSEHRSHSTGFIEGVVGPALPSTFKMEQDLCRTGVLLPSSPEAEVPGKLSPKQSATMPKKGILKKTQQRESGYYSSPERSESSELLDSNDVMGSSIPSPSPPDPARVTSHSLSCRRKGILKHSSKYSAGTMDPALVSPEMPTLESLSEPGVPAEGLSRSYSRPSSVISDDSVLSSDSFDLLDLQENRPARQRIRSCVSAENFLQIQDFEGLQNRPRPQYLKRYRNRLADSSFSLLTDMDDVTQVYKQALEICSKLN
The experiment in a line: Inhibition of NUAK1 (unknown origin) at 10 uM using CHKtide as substrate in presence of ATP measured after 60 mins by ADP-Glo assay.

Series [12] can be described thus: Toxicity against BALB/c-nu/nu mouse xenografted with human SW480 cells assessed as morphological changes in spleen at 10 to 20 mg/kg, ip administered every 2 days for 18 days by H and E staining based analysis. To be noted: in vivo, 432 h, dose 10-20 mg/kg, time 18 day. It is filed as organism-based. In outline: (§1)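 After 18 days of ip dosing every two days in SW480-xenografted nude mice, heart, liver, spleen, lung and kidney harvested, sectioned, HE-stained, examined at ×400.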

For series [13], the system named is HCT-116. The experiment in a line: Induction of cell cycle arrest in human HCT-116 cells assessed as increase in accumulation at G2/M phase at 10 uM measured after 48 hrs by PI/RNaseA staining based flow cytometry assay. It is filed as functional.
Series [14] in a line: Toxicity against BALB/c-nu/nu mouse xenografted with human SW480 cells assessed as morphological changes in liver at 10 to 20 mg/kg, ip administered every 2 days for 18 days by H and E staining based analysis. The following applies: in vivo, 432 h, dose 10-20 mg/kg, time 18 day. Type of series: organism-based. The gist of the method:
as §1

The test system of series [15] is SW480. The experiment in a line: Antitumour activity against human SW480 cells xenografted in Balb/c-nu/nu mouse assessed as reduction in Ki67 expression in tumor at 10 mg/kg, ip administered every 2 days for 18 days by immunohistochemical assay. To be noted: time 18.0 day. It is filed as functional, organism-based. The gist of the method: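 SW480 xenografts in nude mice (n = 6 per group) treated ip every two days for 18 days. Excised tumours sectioned for HE and Ki67 staining, examined at ×400.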

Series [16] can be described thus: Toxicity against BALB/c-nu/nu mouse xenografted with human SW480 cells assessed as body weight at 10 to 20 mg/kg, ip administered every 2 days for 18 days. Type of series: organism-based. The following applies: in vivo, 432 h, dose 10-20 mg/kg, time 18 day. The gist of the method:
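SW480 xenografts in nude mice, randomized at 100 mm3 tumour volume into four groups of six. Dosed ip at 10 or 20 mg/kg every two days for 18 days, with vehicle group. Tumour volume and body weight recorded every two days; tumours weighed at end; means ± SD (n = 6).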

For series [17], the system named is U2OS. The experiment in a line: Antiproliferative activity against human U2OS cells at 2.5 to 10 uM measured after 48 hrs by EdU staining based assay. Type of series: functional, cell-based. To be noted: dose 2.5-10 µM. The gist of the method:
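Cells exposed to a range of compound concentrations for 48 h, then EdU click-chemistry staining with DAPI counterstain. Confocal high-content imaging; DAPI-positive nuclei counted as total and EdU-positive as proliferating.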

The subject of series [18] is U2OS. The experiment in a line: Induction of apoptosis in human U2OS cells assessed as viable cells at 10 uM measured after 48 hrs by Annexin V-FITC/PI staining based flow cytometry method (reference value: 95.5%). To be noted: read-out: Activity. Type of series: functional.
Series [19] deals with U2OS. The experiment in a line: Induction of cell cycle arrest in human U2OS cells assessed as increase in accumulation at G2/M phase at 10 uM measured after 48 hrs by PI/RNaseA staining based flow cytometry assay. It is filed as functional.
The test system of series [20] is HCT-116. The experiment in a line: Induction of apoptosis in human HCT-116 cells assessed as viable cells at 10 uM measured after 48 hrs by Annexin V-FITC/PI staining based flow cytometry method (reference value: 95.4%). The following applies: read-out: Activity. Type of series: functional.
For series [21], the system named is SW480. The experiment in a line: Induction of apoptosis in human SW480 cells assessed as viable cells at 10 uM measured after 48 hrs by Annexin V-FITC/PI staining based flow cytometry method (reference value: 93.2%). It is filed as functional. To be noted: read-out: Activity.

`CCC(=O)Nc1cccc(Oc2nc(Nc3ccc(N4CCN(C)CC4)cc3)ncc2Cl)c1`: the Activity in the series with SW480 [1] is 3.3%; with SW480 [2], 10.8%; with U2OS [7], 4.8%; in the series with U2OS [10], 0.6%; in [12] it was “Non-Toxic”; in [14], “Non-Toxic”. Also, the Activity entry in series [16] is on record as “Non-Toxic”. Also, the result with HCT-116 [3], in the series with U2OS [4], in the series with SW480 [5], in the series on SW480 [6], in the series on U2OS [8] and in the series on SW480 [9] was Active. Besides, the result in the series on HCT-116 [13], in the series on SW480 [15], with U2OS [17] and with U2OS [19] was Active. The inhibition in series [11] was 92.9%. For the same compound, the viability at 10 µM in the series on U2OS [18] came out at 81.6%; with HCT-116 [20], 46%; in the series on SW480 [21] it was 69.8%.
